For data set [1], the system named is Human immunodeficiency virus 1. As to the kind of experiment: Inhibition of HIV-1 RT-RNase H domain expressed in Escherichia coli JM109 at 30 uM using HTS-1 as substrate preincubated for 10 mins followed by substrate/MgCl2 addition incubated for 10 mins by fluorescence-based assay. The method, boiled down:
(§1)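 Order-of-addition RNase H assay, HIV-1 RT in this format. Final conditions: 100 nM RT, 250 nM HTS-1 RNA/DNA duplex, 6 mM MgCl2, 30 µM inhibitor, 1% DMSO. RT is pre-incubated 10 min at 37 °C with the specified components. Missing components are then added and the reaction runs 10 min at 37 °C. Fluorescence signal is corrected against a DMSO-only control. Mean ± SD of two independent experiments.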

The subject of data set [2] is Human immunodeficiency virus 1. As to the kind of experiment: Inhibition of HIV-1 RT-RNase H domain expressed in Escherichia coli JM109 at 30 uM using HTS-1 as substrate preincubated with compound and MgCl2 for 10 mins followed by substrate addition incubated for 10 mins by fluorescence-based assay. The method, boiled down: as §1
The test system of data set [3] is Human immunodeficiency virus 1. As to the kind of experiment: Inhibition of HIV-1 RT-RNase H domain expressed in Escherichia coli JM109 at 30 uM using HTS-1 as substrate preincubated with compound/substrate for 10 mins followed by MgCl2 addition incubated for 10 mins by fluorescence-based assay. Put shortly: as §1
For data set [4], the system named is Human immunodeficiency virus 1. As to the kind of experiment: Inhibition of HIV-1 RT-RNase H domain expressed in Escherichia coli JM109 at 30 uM using HTS-1 as substrate preincubated with substrate for 10 mins followed by compound/MgCl2 addition incubated for 10 mins by fluorescence-based assay. Put shortly:
as §1

For data set [5], the system named is Human immunodeficiency virus 1. Briefly: Inhibition of HIV-1 RT-RNase H domain expressed in Escherichia coli JM109 at 30 uM using HTS-1 as substrate preincubated for 10 mins followed by substrate/MgCl2 addition incubated for 2 mins by fluorescence-based assay. The method, boiled down:
(§2)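 Excess-RT order-of-addition RNase H assay. RT is pre-incubated 10 min at 37 °C with inhibitor or with substrate. Remaining components are added and the reaction runs 2 min at 37 °C. Fluorescence is DMSO-control corrected. Mean ± SD of two independent experiments.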

Data set [6] relates to Human immunodeficiency virus 1. Briefly: Inhibition of HIV-1 RT-RNase H domain expressed in Escherichia coli JM109 at 30 uM using HTS-1 as substrate preincubated with substrate for 10 mins followed by compound/MgCl2 addition incubated for 2 mins by fluorescence-based assay. Put shortly: as §2
The subject of data set [7] is Human immunodeficiency virus 1. Briefly: Antiviral activity against HIV-1 infected in human HeLa P4/R5 cells assessed as inhibition of virus replication pretreated for 16 hrs followed by infection measured after 48 hrs by fluorescence-based beta-galactosidase detection assay. The class given is functional, organism-based. The method, boiled down:
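P4R5 indicator cells (CD4, CXCR4, CCR5; HIV LTR-driven β-galactosidase reporter) seeded at 5×10^3 per well in DMEM/10% FBS with puromycin 0.5 µg/ml. Drug exposure 16 h, then HIV infection and a further 48 h. Infection read by fluorescence-based β-galactosidase detection. Triplicate data points; EC50 taken from dose-response.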

The nature of data set [8]: Cytotoxicity against human HeLa P4/R5 cells up to 25 uM. The class given is cell-based.
Data set [9] can be described thus: Inhibition of HIV-1 RT-RNase H activity expressed in Escherichia coli JM109 using internal cleavage measuring HTS-1 as substrate by fluorescence-based assay. Set-up: species or system Human immunodeficiency virus 1. Put shortly: (§3)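 RT RNase H cleavage of fluorescein/Dabcyl-labelled RNA/DNA duplexes, with substrate in excess over RT. HTS-1 probes internal cleavage, HTS-2 DNA 3'-end-directed cleavage, and HTS-3 (fluorescein RNA annealed to Dabcyl DNA) RNA 5'-end-directed cleavage.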

Data set [10] can be described thus: Inhibition of HIV-1 RT-RNase H activity expressed in Escherichia coli JM109 using DNA 3'-end directed cleavage measuring HTS-2 as substrate by fluorescence-based assay. Set-up: species or system Human immunodeficiency virus 1. Put shortly: as §3
A short description of data set [11]: Inhibition of HIV-1 RT-RNase H activity expressed in Escherichia coli JM109 using RNA 5'-end directed cleavage measuring HTS-3 as substrate by fluorescence-based assay. Set-up: species or system Human immunodeficiency virus 1. Put shortly:
as §3

The nature of data set [12]: Inhibition of HIV-1 RT-RNase H domain fragment expressed in Escherichia coli by fluorescence-based assay. More on the design: species or system Human immunodeficiency virus 1.
In data set [13] the target is Human immunodeficiency virus type 1 reverse transcriptase (Human immunodeficiency virus 1, UniProt Q72547). As to the kind of experiment: Inhibition of HIV-1 RT RNA-dependent DNA polymerase activity expressed in Escherichia coli JM109 using [3H]TTP/ poly(rA)-oligo(dT)16 as substrate incubated for 20 mins by liquid scintillation spectrometric analysis. The method, boiled down: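 RNA-dependent DNA polymerase reaction in 50 mM Tris-HCl pH 7.4 (37°C), 60 mM KCl, 5 mM MgCl2, with 10 µM [3H]-TTP and 40 nM poly(rA)-oligo(dT)16. Started with 10 nM RT, 20 min at 37°C. Quenched in ice-cold 10% TCA plus 20 mM sodium pyrophosphate, glass-fiber filtered, washed with TCA and ethanol. Incorporation counted by liquid scintillation.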

The target of data set [14] is Human immunodeficiency virus type 1 integrase (Human immunodeficiency virus 1, UniProt Q7ZJM1, C280S/F185K). Briefly: Inhibition of full-length HIV-1 integrase F185K/C280S double mutant strand transfer activity expressed in Escherichia coli BL21(DE3) using oligo DNA as substrate preincubated for 10 mins followed by substrate addition incubated for 30 mins by plate reader analysis.
Sequence of Human immunodeficiency virus type 1 integrase (Q7ZJM1 entry or part of it C280S/F185K): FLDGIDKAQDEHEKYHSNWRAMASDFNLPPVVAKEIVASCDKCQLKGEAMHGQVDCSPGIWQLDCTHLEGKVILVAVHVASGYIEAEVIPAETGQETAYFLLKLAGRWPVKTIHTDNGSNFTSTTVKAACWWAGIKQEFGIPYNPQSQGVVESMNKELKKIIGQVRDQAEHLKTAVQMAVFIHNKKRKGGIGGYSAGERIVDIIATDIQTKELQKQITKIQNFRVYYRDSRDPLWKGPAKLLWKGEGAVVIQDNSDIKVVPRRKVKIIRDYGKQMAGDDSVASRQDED

Turning to `O=C(O)c1cn(Cc2cccc3ccccc23)cc(O)c1=O`, the inhibition (as a rule, how much of the control response was suppressed) in data set [1] is 58%; in [2], 51%; in data set [3], 35%; in [4], 28%; in data set [5], 82%; in data set [6], 61%. Besides, in data set [7], the inhibition result is “Dose-dependent effect”. The EC50 (commonly the concentration that produces a half-maximal response) in [7] (Human immunodeficiency virus 1, P4/R5) was found to be 10000 nM. Further, in data set [8], the CC50 (usually the concentration giving 50% cytotoxicity) is above 25000 nM.
`O=C(O)c1cn(Cc2ccc(-c3ccccc3)cc2)cc(O)c1=O`: the concentration for half-maximal inhibition (IC50) (usually the point on the concentration scale where inhibition reaches its midpoint) came out at 2500 nM in data set [9]; 2800 nM in data set [10]; 2900 nM in data set [11]; 1800 nM in data set [12]; 2200 nM in [13]; 22000 nM in [14]. Further, the inhibition is 68% in data set [1]; 36% in [2]; 37% in [3]; 21% in data set [4]; 78% in data set [5]; 59% in data set [6].

The record behind these values is ChEMBL document CHEMBL3817772, “Design, Synthesis, and Biological Evaluations of Hydroxypyridonecarboxylic Acids as Inhibitors of HIV Reverse Transcriptase Associated RNase H” (J Med Chem, 2016).
